The values below come from ChEMBL document CHEMBL1833879, “Anti-obesity effects of the methanolic extract and chakasaponins from the flower buds of Camellia sinensis in mice” (2011).

Assay [1] has as its system Mus musculus. The assay can be described thus: Antiobesity activity in ddY mouse assessed as inhibition of AgRP mRNA level in hypothalamus at 50 mg/kg, po for 4 days relative to control. The assay is classed as functional. In a few lines: (§1)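 Male ddY mice dosed po once daily at 15:00–17:00 for 4 d. Hypothalamus dissected 1 h after final dose, held in RNAlater, total RNA extracted. NPY and AgRP mRNA quantified by SYBR qPCR (40 cycles, annealing 58 °C) by relative quantification normalised to β-actin and expressed as ratio to control; n = 6, mean ± SEM.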

Assay [2] relates to Mus musculus. The assay can be described thus: Antiobesity activity in ddY mouse assessed as inhibition of AgRP mRNA level in hypothalamus at 25 mg/kg, po for 4 days relative to control. The assay is classed as functional. In a few lines:
as §1

For assay [3], the system named is Mus musculus. The experiment in a line: Antiobesity activity in ddY mouse assessed as inhibition of neuropeptide Y mRNA level in hypothalamus at 25 mg/kg, po for 4 days relative to control. The class given is functional. In a few lines:
as §1

The test system of assay [4] is Mus musculus. The experiment in a line: Antiobesity activity in ddY mouse assessed as food intake at 50 mg/kg, po measured upto 3 days (RVb = 15.2 g). The class given is functional.
For assay [5], the system named is Mus musculus. The experiment in a line: Antiobesity activity in capsaicin-treated ddY mouse assessed as reduction in food intake at 50 mg/kg, po for 3 days. The assay is classed as functional, organism-based. Also noted: dose 50 mg/kg.
Assay [6] relates to Mus musculus. The assay can be described thus: Antiobesity activity in ddY mouse assessed as gastric emptying at 50 mg/kg, po measured for 30 mins by Phenol red method (RVb = 90.4 +/- 1.2 %). The class given is functional, Stomach.
The subject of assay [7] is Ileum. The assay can be described thus: Induction of 5-HT release from ddY mouse ileum assessed as remaining 5-HT per mg of protein at 100 µM after 20 mins by HPLC (RVb = 0.861 +/- 0.164 ng/mg protein).
Assay [8] deals with Ileum. The assay can be described thus: Induction of 5-HT release from ddY mouse ileum assessed as remaining 5-HT per gram of tissue at 100 uM after 20 mins by HPLC (RVb = 68.8 +/- 12.4 ng/g tissue).
The subject of assay [9] is Ileum. The experiment in a line: Induction of 5-HT release from ddY mouse ileum assessed as remaining 5-HT per mg of protein at 1000 µM after 20 mins by HPLC (RVb = 0.861 +/- 0.164 ng/mg protein).
The subject of assay [10] is Ileum. The assay can be described thus: Induction of 5-HT release from ddY mouse ileum assessed per gram of tissue at 1000 µM after 20 mins by HPLC (RVb = 11.2 +/- 1.3 ng/g tissue).
In assay [11] the test system is Mus musculus. The assay can be described thus: Antiobesity activity in capsaicin treated ddY mouse assessed as gastric emptying at 25 mg/kg, po measured for 30 mins by Phenol red method (RVb = 87.7 +/- 2.3 %). The assay is classed as functional, Stomach.
In assay [12] the test system is Ileum. The assay can be described thus: Induction of 5-HT release from ddY mouse ileum assessed per gram of tissue at 100 µM after 20 mins by HPLC (RVb = 11.2 +/- 1.3 ng/g tissue).
Assay [13] deals with Mus musculus. The assay can be described thus: Antiobesity activity in ddY mouse assessed as inhibition of food intake at 50 mg/kg, po. Also noted: dose 50 mg/kg. The assay is classed as functional, organism-based.
The test system of assay [14] is Mus musculus. The assay can be described thus: Antiobesity activity in ddY mouse assessed as gastric emptying at 25 mg/kg, po measured for 30 mins by Phenol red method (RVb = 90.4 +/- 1.2 %). The assay is classed as functional, Stomach.
Assay [15] has as its system Ileum. The assay can be described thus: Induction of 5-HT release from ddY mouse ileum assessed as remaining 5-HT per gram of tissue at 1000 µM after 20 mins by HPLC (RVb = 68.8 +/- 12.4 ng/g tissue).
In assay [16] the test system is Mus musculus. The experiment in a line: Antiobesity activity in ddY mouse assessed as inhibition of neuropeptide Y mRNA level in hypothalamus at 50 mg/kg, po for 4 days relative to control. The assay is classed as functional. In a few lines: as §1
Assay [17] has as its system Mus musculus. The assay can be described thus: Antiobesity activity in capsaicin treated ddY mouse assessed as inhibition of gastric emptying at 50 mg/kg, po measured for 30 mins by Phenol red method (RVb = 87.7 +/- 2.3 %). The class given is functional, Stomach. Details: scale not given: the % may be the effect or the level left.
For assay [18], the system named is Mus musculus. The experiment in a line: Antiobesity activity in ddY mouse assessed as gastric emptying at 25 mg/kg, po measured for 30 mins by Phenol red method (RVb = 86.6 +/- 1.8 %). The class given is functional, Stomach.
Assay [19] concerns Mus musculus. The assay can be described thus: Antiobesity activity in capsaicin-treated ddY mouse assessed as gastric emptying at 25 mg/kg, po measured for 30 mins by Phenol red method (RVb = 85.8 +/- 2 %). The assay is classed as functional, Stomach.
In assay [20] the test system is Mus musculus. The assay can be described thus: Antiobesity activity in ddY mouse assessed as gastric emptying at 50 mg/kg, po measured for 30 mins by Phenol red method (RVb = 86.6 +/- 1.8 %). The class given is functional, Stomach.
Assay [21] concerns Mus musculus. The assay can be described thus: Antiobesity activity in capsaicin treated ddY mouse assessed as gastric emptying at 50 mg/kg, po measured for 30 mins by Phenol red method (RVb = 85.8 +/- 2 %). The class given is functional, Stomach.

Active and inactive are the calls of the source. The rule behind the calls is not given here.

Take `CC1(C)C[C@H]2C3=CC[C@@H]4[C@@]5(C)CC[C@H](O[C@@H]6O[C@H](C(=O)O)[C@@H](O)[C@H](O[C@@H]7OC[C@H](O)[C@H](O)[C@H]7O[C@@H]7OC[C@@H](O)[C@H](O)[C@H]7O)[C@H]6O[C@@H]6O[C@H](CO)[C@H](O)[C@H](O)[C@H]6O)C(C)(C)[C@@H]5CC[C@@]4(C)[C@]3(C)[C@@H](O)[C@@H](O)[C@@]2(CO)[C@@H](O)[C@@H]1O`: the inhibition entry with Mus musculus [1], in the assay on Mus musculus [2] and in the assay with Mus musculus [3] was “inactive” each time.
Turning to `C/C=C(\C)C(=O)O[C@H]1[C@H](OC(C)=O)[C@]2(CO)[C@H](O)[C@H](O)[C@]3(C)C(=CC[C@@H]4[C@@]5(C)CC[C@H](O[C@@H]6O[C@H](C(=O)O)[C@@H](O)[C@H](O[C@@H]7OC[C@H](O)[C@H](O)[C@H]7O[C@@H]7OC[C@@H](O)[C@H](O)[C@H]7O)[C@H]6O[C@@H]6O[C@H](CO)[C@H](O)[C@H](O)[C@H]6O)C(C)(C)[C@@H]5CC[C@]43C)[C@@H]2CC1(C)C` [CHAKASAPONIN III], in the assay on Mus musculus [4], the Activity amounted to 12.6 g.
With `C/C=C(\C)C(=O)O[C@H]1[C@H](OC(=O)/C(C)=C/C)[C@]2(CO)[C@H](O)[C@H](O)[C@]3(C)C(=CC[C@@H]4[C@@]5(C)CC[C@H](O[C@@H]6O[C@H](C(=O)O)[C@@H](O)[C@H](O[C@@H]7OC[C@H](O)[C@H](O)[C@H]7O[C@@H]7OC[C@@H](O)[C@H](O)[C@H]7O)[C@H]6O[C@@H]6O[C@H](CO)[C@H](O)[C@H](O)[C@H]6O)C(C)(C)[C@@H]5CC[C@]43C)[C@@H]2CC1(C)C` [CHAKASAPONIN II], the “fold change (FC)” value turned out to be 1.03 with Mus musculus [1], 1.08 with Mus musculus [2], 1.09 with Mus musculus [3] and 0.63 in the assay with Mus musculus [16]. Further, the result in the assay with Mus musculus [5] was Active. Besides, the Activity in the assay on Mus musculus [6] amounted to 57.6%; in the assay with Ileum [7], 0.659 ng/mg; in the assay on Ileum [8], 50.8 ng/g; with Ileum [9], 0.396 ng/mg; in the assay on Ileum [10], 28.3 ng/g; in the assay on Mus musculus [11], 81.4%. Also, the Activity with Ileum [12] was 15.6 ng/g; in the assay on Mus musculus [14], 77.9%; in the assay on Ileum [15] it was 31.6 ng/g; with Mus musculus [17], 67.1%. Besides, in the assay with Mus musculus [13], the inhibition result was “Active”.
With `C/C=C(\C)C(=O)O[C@H]1[C@H](OC(C)=O)[C@]2(CO)[C@H](O)C[C@]3(C)C(=CC[C@@H]4[C@@]5(C)CC[C@H](O[C@@H]6O[C@H](C(=O)O)[C@@H](O)[C@H](O[C@@H]7OC[C@H](O)[C@H](O)[C@H]7O[C@@H]7OC[C@@H](O)[C@H](O)[C@H]7O)[C@H]6O[C@@H]6O[C@H](CO)[C@H](O)[C@H](O)[C@H]6O)C(C)(C)[C@@H]5CC[C@]43C)[C@@H]2CC1(C)C` [CHAKASAPONINS I], the Activity was 76.4% with Mus musculus [18]; 10.5 g in the assay with Mus musculus [4]; 79.2% in the assay on Mus musculus [19]; 55.7% with Mus musculus [20]; 68% with Mus musculus [21].
